Source: ChEMBL document CHEMBL4480362, “Design and synthesis of DNA-intercalative naphthalimide-benzothiazole/cinnamide derivatives: cytotoxicity evaluation and topoisomerase-IIα inhibition” (Medchemcomm, 2019)
pIC50: −log10 of the molar value. The source made the active and inactive calls. No cut-off for these calls is given here.

Experiments:
HT-29 = test: Cytotoxicity against human HT-29 cells assessed as reduction in cell viability after 48 hrs by MTT assay; type: functional, cell-based; conditions: HT-29, 48 h
How it was run: (§1)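 Cell lines from NCCS were grown in DMEM with 10% FBS, penicillin and streptomycin at 37 °C, 5% CO2. Cells were seeded, left 24 h, then exposed to compound for 48 h. MTT (5 mg/ml stock) was added for 4 h. Formazan was dissolved in DMSO and absorbance read at 570 nm.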

MCF7 = test: Cytotoxicity against human MCF7 cells assessed as reduction in cell viability after 48 hrs by MTT assay; type: functional, cell-based; conditions: MCF7, 48 h; how it was run: as §1
A549 = test: Cytotoxicity against human A549 cells assessed as reduction in cell viability after 48 hrs by MTT assay; type: functional, cell-based; conditions: A549, 48 h; how it was run: as §1
[1] = target: DNA topoisomerase 2-alpha (Homo sapiens) (UniProt P11388); test: Inhibition of topoisomerase 2 (unknown origin) assessed as reduction in decatenation of kinetoplast DNA at 100 uM incubated for 30 mins by ethidium bromide staining based gel electrophoresis method
[2] = system: Panel NCI-60 (60 carcinoma cell lines); test: Growth inhibition of human NCI60 cells after 72 hrs by SRB assay; type: functional
Calf thymus DNA [3] = test: Binding affinity to calf thymus DNA assessed as positive band formation at 15 to 30 uM by CD spectroscopic method; type: nucleic-acid assay; conditions: Bos taurus
How it was run: (§2)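 CD spectra recorded from 225 to 325 nm with about 15 × 10^-6 M CT DNA. Compound:DNA molar ratios were 1:0 and 1:1, in 100 mM TE (pH 7.0) at 25 °C. Each spectrum is the average of three scans.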

Calf thymus DNA [4] = test: Binding affinity to calf thymus DNA assessed as hyperchromicity at 15 to 30 uM by CD spectroscopic method; type: nucleic-acid assay; conditions: Bos taurus; how it was run: as §2
Calf thymus DNA [5] = test: Binding affinity to calf thymus DNA assessed as hypochromic shift formation at 25 uM by UV-vis spectra method; type: nucleic-acid assay; conditions: Bos taurus
How it was run: (§3)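 CT DNA titrated into a cuvette holding about 25 µM hybrid in 100 mM TE (pH 7.0), at 25 °C with a 1 cm quartz cell. The compound stock was in DMSO, diluted into buffer. DNA was added stepwise until the hybrid absorption band stayed at a fixed wavelength. Solutions were prepared fresh the same day.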

Calf thymus DNA [6] = test: Binding affinity to calf thymus DNA assessed as increase in emission peak intensity at 10 uM by fluorescence spectroscopic method; type: nucleic-acid assay; conditions: Bos taurus
How it was run: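 Compound held constant at 10 µM and titrated with CT DNA added in multiples of 0.5 µM, at 25 °C in a 1 cm quartz cuvette. Excitation at 350 nm; emission recorded from 355 to 500 nm after each addition. Spectra are averages of three scans.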

Calf thymus DNA [7] = test: Binding affinity to calf thymus DNA assessed as change in viscosity at 15 uM by ethidium bromide staining-based method; type: nucleic-acid assay; conditions: Bos taurus
Calf thymus DNA [8] = test: Binding affinity to calf thymus DNA assessed as absorption band formation at 25 uM by UV-vis spectra method; type: nucleic-acid assay; conditions: Bos taurus; how it was run: as §3
Calf thymus DNA [9] = test: Binding affinity to calf thymus DNA assessed as bathochromic shift at 25 uM by UV-vis spectra method; type: nucleic-acid assay; conditions: Bos taurus; how it was run: as §3

Sequence of DNA topoisomerase 2-alpha (Homo sapiens) (P11388 whole entry): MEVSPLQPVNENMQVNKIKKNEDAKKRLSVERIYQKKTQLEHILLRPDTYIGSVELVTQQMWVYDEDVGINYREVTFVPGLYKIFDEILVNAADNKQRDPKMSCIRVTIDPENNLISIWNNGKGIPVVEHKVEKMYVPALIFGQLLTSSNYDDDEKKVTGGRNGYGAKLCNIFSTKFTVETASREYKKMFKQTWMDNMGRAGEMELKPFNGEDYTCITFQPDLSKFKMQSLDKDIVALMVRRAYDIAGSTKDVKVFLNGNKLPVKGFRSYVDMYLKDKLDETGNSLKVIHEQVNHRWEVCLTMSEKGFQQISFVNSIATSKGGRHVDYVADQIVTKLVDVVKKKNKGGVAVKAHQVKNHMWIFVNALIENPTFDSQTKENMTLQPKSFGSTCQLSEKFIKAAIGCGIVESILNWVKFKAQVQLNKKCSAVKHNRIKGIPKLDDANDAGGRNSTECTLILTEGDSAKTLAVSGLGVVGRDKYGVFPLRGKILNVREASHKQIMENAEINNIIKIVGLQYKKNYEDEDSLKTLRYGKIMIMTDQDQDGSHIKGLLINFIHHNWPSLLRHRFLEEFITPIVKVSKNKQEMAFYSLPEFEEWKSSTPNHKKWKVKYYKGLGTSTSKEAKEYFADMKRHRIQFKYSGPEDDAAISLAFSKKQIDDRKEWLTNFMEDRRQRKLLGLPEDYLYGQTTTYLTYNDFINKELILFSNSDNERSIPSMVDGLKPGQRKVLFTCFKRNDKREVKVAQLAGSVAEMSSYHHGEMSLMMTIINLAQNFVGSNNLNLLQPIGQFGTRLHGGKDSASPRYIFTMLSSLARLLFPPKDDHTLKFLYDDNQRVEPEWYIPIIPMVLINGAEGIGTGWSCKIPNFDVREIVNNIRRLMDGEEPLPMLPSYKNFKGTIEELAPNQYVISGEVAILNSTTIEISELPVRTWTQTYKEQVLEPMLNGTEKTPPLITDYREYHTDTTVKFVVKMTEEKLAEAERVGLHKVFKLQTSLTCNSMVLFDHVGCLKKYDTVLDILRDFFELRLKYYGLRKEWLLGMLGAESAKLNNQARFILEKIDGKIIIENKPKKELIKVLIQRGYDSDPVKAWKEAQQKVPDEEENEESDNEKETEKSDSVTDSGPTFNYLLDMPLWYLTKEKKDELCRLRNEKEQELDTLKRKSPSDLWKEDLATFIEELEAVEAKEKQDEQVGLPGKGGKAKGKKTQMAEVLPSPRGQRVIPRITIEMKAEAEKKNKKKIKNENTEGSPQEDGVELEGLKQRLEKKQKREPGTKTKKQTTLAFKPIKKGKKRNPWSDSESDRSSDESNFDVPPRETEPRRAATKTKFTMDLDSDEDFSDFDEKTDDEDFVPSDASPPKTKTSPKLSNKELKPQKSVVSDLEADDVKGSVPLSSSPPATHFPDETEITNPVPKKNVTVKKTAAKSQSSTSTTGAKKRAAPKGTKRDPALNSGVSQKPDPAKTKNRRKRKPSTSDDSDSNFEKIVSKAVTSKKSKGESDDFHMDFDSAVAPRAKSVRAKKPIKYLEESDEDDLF

## CCOc1ccc(/C=C/C(=O)N2CCN(CCN3C(=O)c4cccc5cccc(c45)C3=O)CC2)cc1
HT-29
  pIC50: 4.92
MCF7
  pIC50: 4.54
A549
  pIC50: 4.71

## O=C(/C=C/c1cc(F)ccc1F)N1CCN(CCN2C(=O)c3cccc4cccc(c34)C2=O)CC1
HT-29
  pIC50: 5.38
MCF7
  pIC50: 4.95
A549
  pIC50: 5.19

## CN(C)CCN1C(=O)c2cccc3cc(N)cc(c23)C1=O [AMONAFIDE]
HT-29
  pIC50: 5.26
MCF7
  pIC50: 5.39
A549
  pIC50: 5.11
[1]
  inhibition: inactive

## COc1ccc(/C=C/C(=O)N2CCN(CCN3C(=O)c4cccc5cccc(c45)C3=O)CC2)cc1O
HT-29
  pIC50: 4.99
MCF7
  pIC50: 4.86
A549
  pIC50: 4.85

## Cc1nc2ccc(NC(=O)CN3CCN(CCN4C(=O)c5cccc6cccc(c56)C4=O)CC3)cc2s1
HT-29
  pIC50: 5.46
MCF7
  pIC50: 5.29
A549
  pIC50: 5.41
[2]
  GI50: 1.19 to 14.1 µM
Calf thymus DNA [3]
  Activity: Active
Calf thymus DNA [4]
  Activity: Active
Calf thymus DNA [5]
  Activity: Active
Calf thymus DNA [6]
  Activity: Active
Calf thymus DNA [7]
  Activity: Active
[1]
  inhibition: Active

## COc1ccc(/C=C/C(=O)N2CCN(CCN3C(=O)c4cccc5cccc(c45)C3=O)CC2)c(OC)c1
HT-29
  pIC50: 4.62
MCF7
  pIC50: 4.54
A549
  pIC50: 4.57

## Cc1ccc2nc(NC(=O)CN3CCN(CCN4C(=O)c5cccc6cccc(c56)C4=O)CC3)sc2c1
HT-29
  pIC50: 5.39
MCF7
  pIC50: 4.82
A549
  pIC50: 5.09

## O=C(/C=C/c1ccc(F)c(F)c1)N1CCN(CCN2C(=O)c3cccc4cccc(c34)C2=O)CC1
HT-29
  pIC50: 4.87
MCF7
  pIC50: 4.55
A549
  pIC50: 4.74

## CCOc1ccc2nc(NC(=O)CN3CCN(CCN4C(=O)c5cccc6cccc(c56)C4=O)CC3)sc2c1
HT-29
  pIC50: 4.95
MCF7
  pIC50: 4.76
A549
  pIC50: 4.78

## O=C(/C=C/c1cc(F)c(F)c(F)c1)N1CCN(CCN2C(=O)c3cccc4cccc(c34)C2=O)CC1
HT-29
  pIC50: 4.86
MCF7
  pIC50: 4.71
A549
  pIC50: 4.83

## Cc1cc2nc(NC(=O)CN3CCN(CCN4C(=O)c5cccc6cccc(c56)C4=O)CC3)sc2cc1C
HT-29
  pIC50: 5.30
MCF7
  pIC50: 4.90
A549
  pIC50: 5.21

## CN(C)c1ccc(/C=C/C(=O)N2CCN(CCN3C(=O)c4cccc5cccc(c45)C3=O)CC2)cc1
HT-29
  pIC50: 5.40
MCF7
  pIC50: 4.88
A549
  pIC50: 5.08

## O=C(/C=C/c1ccc(F)cc1F)N1CCN(CCN2C(=O)c3cccc4cccc(c34)C2=O)CC1
HT-29
  pIC50: 4.76
MCF7
  pIC50: 4.63
A549
  pIC50: 4.79

## COc1cccc(/C=C/C(=O)N2CCN(CCN3C(=O)c4cccc5cccc(c45)C3=O)CC2)c1
HT-29
  pIC50: 4.81
MCF7
  pIC50: 4.47
A549
  pIC50: 4.66
Calf thymus DNA [4]
  Activity: Active

## O=C(/C=C/c1ccc2c(c1)OCO2)N1CCN(CCN2C(=O)c3cccc4cccc(c34)C2=O)CC1
HT-29
  pIC50: 5.42
MCF7
  pIC50: 4.74
A549
  pIC50: 5.32
Calf thymus DNA [3]
  Activity: Active
Calf thymus DNA [8]
  Activity: Active
Calf thymus DNA [5]
  Activity: Active
Calf thymus DNA [6]
  Activity: Active
Calf thymus DNA [7]
  Activity: Active
[1]
  inhibition: Active

## O=C(CN1CCN(CCN2C(=O)c3cccc4cccc(c34)C2=O)CC1)Nc1nc2ccccc2s1
HT-29
  pIC50: 4.96
MCF7
  pIC50: 4.58
A549
  pIC50: 4.83

## O=C(CN1CCN(CCN2C(=O)c3cccc4cccc(c34)C2=O)CC1)Nc1ccc2ncsc2c1
HT-29
  pIC50: 5.43
MCF7
  pIC50: 5.10
A549
  pIC50: 5.39
[2]
  GI50: 1.38 to 43.3 µM
Calf thymus DNA [3]
  Activity: Active
Calf thymus DNA [4]
  Activity: Active
Calf thymus DNA [9]
  Activity: 2 nm
Calf thymus DNA [8]
  Activity: Active
Calf thymus DNA [6]
  Activity: Active
Calf thymus DNA [7]
  Activity: Active
[1]
  inhibition: Active

## O=C(/C=C/c1cccc(C(F)(F)F)c1)N1CCN(CCN2C(=O)c3cccc4cccc(c34)C2=O)CC1
HT-29
  pIC50: 4.77
MCF7
  pIC50: 4.58
A549
  pIC50: 4.70

## COc1ccc2nc(NC(=O)CN3CCN(CCN4C(=O)c5cccc6cccc(c56)C4=O)CC3)sc2c1
HT-29
  pIC50: 5.37
MCF7
  pIC50: 5.10
A549
  pIC50: 5.32

## O=C(/C=C/c1ccccc1)N1CCN(CCN2C(=O)c3cccc4cccc(c34)C2=O)CC1
HT-29
  pIC50: 4.79
MCF7
  pIC50: 4.64
A549
  pIC50: 4.66
Calf thymus DNA [4]
  Activity: Active
Calf thymus DNA [6]
  Activity: Active
Calf thymus DNA [7]
  Activity: inactive
[1]
  inhibition: inactive

## O=C(/C=C/c1cc(F)cc(F)c1)N1CCN(CCN2C(=O)c3cccc4cccc(c34)C2=O)CC1
HT-29
  pIC50: 5.08
MCF7
  pIC50: 4.86
A549
  pIC50: 5.19
